According to ChEMBL document CHEMBL4359895, “Discovery and biological evaluation of darolutamide derivatives as inhibitors and down-regulators of wild-type AR and the mutants” (Eur J Med Chem, 2019):

Key:
PC-3 = test: Cytotoxicity against human PC3 assessed as reduction in cell viability incubated for 6 days by CCK-8 assay; format: cell-based; conditions: PC-3, 144 h
In short: (§1)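 Cell proliferation assay run on LNCaP/AR, VCaP, 22Rv1, PC-3 and L-02 cells, with PC-3 and L-02 serving as AR-independent toxicity controls. IC50 fitted in GraphPad Prism 5 as the mean of at least two experiments, each in duplicate. Deviations under 35%.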

VCaP = test: Antiproliferative activity against human VCaP expressing AR assessed as reduction in cell viability incubated for 6 days by CCK-8 assay; format: functional, cell-based; conditions: 144 h; in short: as §1
LNCaP = test: Antiproliferative activity against human LNCAP expressing AR assessed as reduction in cell viability incubated for 6 days by CCK-8 assay; format: functional, cell-based; conditions: 144 h; in short: as §1
CWR22R = test: Antiproliferative activity against human 22Rv1 expressing AR assessed as reduction in cell viability incubated for 6 days by CCK-8 assay; format: functional, cell-based; conditions: 22Rv1, 144 h; in short: as §1
L02 = test: Cytotoxicity against human L02 assessed as reduction in cell viability incubated for 6 days by CCK-8 assay; format: cell-based; conditions: L02, 144 h; in short: as §1

Structure (SMILES)	IC50 (PC-3)	IC50 (VCaP)	IC50 (LNCaP)	IC50 (CWR22R)	IC50 (L02)
C[C@@H](Cn1ccc(-c2ccc(C#N)c(Cl)c2)n1)NC(=O)C1CC(=O)C1	> 30 µM	22.5 µM	3.04 µM	–	–
C[C@@H](Cn1ccc(-c2ccc(C#N)c(Cl)c2)n1)Nc1ccc2c(ccn2C)c1	–	2.13 µM	0.49 µM	12 µM	–
C[C@@H](Cn1ccc(-c2ccc(C#N)c(Cl)c2)n1)Nc1nc(Cl)nc2nc[nH]c12	> 30 µM	2.7 µM	2.66 µM	4.38 µM	14.5 µM
CC(=O)c1ccc(S(=O)(=O)N[C@@H](C)Cn2ccc(-c3ccc(C#N)c(Cl)c3)n2)cc1	> 30 µM	3.95 µM	5.23 µM	–	–
C[C@@H](Cn1ccc(-c2ccc(C#N)c(Cl)c2)n1)Nc1cccc2ccncc12	5.13 µM	4.02 µM	3.09 µM	4.72 µM	–
C[C@@H](Cn1ccc(-c2ccc(C#N)c(Cl)c2)n1)Nc1ccccn1	–	–	1.11 µM	> 30 µM	–
C[C@@H](Cn1ccc(-c2ccc(C#N)c(Cl)c2)n1)Nc1cncnc1	> 30 µM	> 30 µM	2.07 µM	> 30 µM	> 30 µM
C[C@@H](Cn1ccc(-c2ccc(C#N)c(Cl)c2)n1)NC(=O)c1cccc(OCC(O)CO)c1 (stereo partly specified)	> 30 µM	0.59 µM	0.74 µM	> 30 µM	> 30 µM
COc1ccc(C(=O)N[C@@H](C)Cn2ccc(-c3ccc(C#N)c(Cl)c3)n2)cc1	> 30 µM	1.54 µM	3.41 µM	–	–
C[C@@H](Cn1ccc(-c2ccc(C#N)c(Cl)c2)n1)NC(=O)c1ccccc1F	> 30 µM	2.19 µM	1.81 µM	–	–
C[C@@H](Cn1ccc(-c2ccc(C#N)c(Cl)c2)n1)NS(=O)(=O)c1cn(C)cn1	> 30 µM	13.6 µM	> 30 µM	–	–
C[C@@H](Cn1ccc(-c2cc(F)c(C#N)c(Cl)c2)n1)NC(=O)Nc1cc(C(C)(C)C)[nH]n1	> 30 µM	5.12 µM	1.63 µM	–	15 µM
C[C@@H](Cn1ccc(-c2ccc(C#N)c(Cl)c2)n1)Nc1ccc2ccccc2c1	–	4.61 µM	7.7 µM	4.61 µM	26.8 µM
C[C@@H](Cn1ccc(-c2ccc(C#N)c(Cl)c2)n1)Nc1nccc2ccccc12	> 30 µM	1.47 µM	2.1 µM	3.57 µM	–
C[C@@H](Cn1ccc(-c2ccc(C#N)c(Cl)c2)n1)Nc1ccnc2ccccc12	–	2.41 µM	4.81 µM	4.29 µM	–
Cc1ccnc(N[C@@H](C)Cn2ccc(-c3ccc(C#N)c(Cl)c3)n2)n1	> 30 µM	0.85 µM	1.33 µM	4.76 µM	> 30 µM
C[C@H](Cn1ccc(-c2ccc(C#N)c(Cl)c2)n1)Nc1ncnc2nc[nH]c12	1.56 µM	2 µM	0.85 µM	10.6 µM	–
C[C@@H](Cn1ccc(-c2ccc(C#N)c(Cl)c2)n1)NS(=O)(=O)c1cccnc1	> 30 µM	2.45 µM	6.14 µM	–	–
COC(=O)/C=C/C(=O)N[C@@H](C)Cn1ccc(-c2ccc(C#N)c(Cl)c2)n1	> 30 µM	5.23 µM	2.46 µM	–	–
C[C@@H](Cn1ccc(-c2ccc(C#N)c(Cl)c2)n1)NC(=O)c1ccccc1	> 30 µM	–	1.83 µM	–	–
CC(=O)c1ccc(C(=O)N[C@@H](C)Cn2ccc(-c3ccc(C#N)c(Cl)c3)n2)cc1	> 30 µM	1.4 µM	3.6 µM	–	15.3 µM
CC(=O)c1cc(C(=O)N[C@@H](C)Cn2ccc(-c3ccc(C#N)c(Cl)c3)n2)n[nH]1	> 30 µM	–	1.13 µM	> 30 µM	–
C[C@@H](Cn1ccc(-c2ccc(C#N)c(Cl)c2)n1)Nc1ccc2cnccc2c1	–	2.26 µM	0.51 µM	2.98 µM	–
